In series [1] the test system is snake venom phosphodiesterase. Nature of the series: Chemical stability in presence of snake venom phosphodiesterase assessed as half life. It is filed as physicochemical.
The subject of series [2] is Mus musculus. Nature of the series: Hepatoprotective activity in BALB/c mouse assessed as at 23 mg/kg, ip assessed as reduction of plasma alanine amino transferase levels after 72 hrs post dose. More on the design: dose 23 mg/kg. It is filed as functional, organism-based. The essentials:
(§1)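 Balb-c mice, 4 per group, one ip dose at 23 or 46 mg/kg of 14-mer fully phosphorothioate gapmer ASO targeting PTEN. Sacrifice 72 h after dosing. Liver PTEN mRNA quantified by quantitative RT-PCR, expressed as % down-regulation versus saline-treated animals. Plasma ALT (IU/L) measured after sacrifice.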

In series [3] the test system is Mus musculus. Nature of the series: Hepatoprotective activity in BALB/c mouse assessed as at 46 mg/kg, ip assessed as reduction of plasma alanine amino transferase levels after 72 hrs post dose. It is filed as functional, organism-based. Also on record: dose 46 mg/kg. The essentials:
as §1

For series [4], the system named is Mus musculus. Nature of the series: Reduction in PTEN mRNA expression in BALB/c mouse liver at 46 mg/kg, ip measured 72 hrs post dose by Rt-PCR. It is filed as functional, organism-based. More on the design: dose 46 mg/kg. The essentials:
as §1

Series [5] relates to Mus musculus. Nature of the series: Reduction in PTEN mRNA expression in BALB/c mouse liver at 23 mg/kg, ip measured 72 hrs post dose by Rt-PCR. More on the design: dose 23 mg/kg. It is filed as functional, organism-based. The essentials:
as §1

Series [6] concerns Mus musculus. Nature of the series: Reduction in PTEN mRNA expression in ip dosed BALB/c mouse liver administered twice weekly for 3 weeks measured after 72 hrs post last dose. The series is classed as functional. The essentials: (§2)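 Balb-c mice (n = 4/group) dosed ip twice a week for 3 weeks at 0.5, 1.5, 4.5 and 15 mg/kg of PTEN-targeting 14-mer phosphorothioate gapmer. Sacrifice 72 h after last dose. Liver PTEN mRNA by quantitative RT-PCR as % versus saline, with ED50 derived from dose-response. Plasma ALT (IU/L) recorded. Spleen weight given as fold increase over saline group.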

Series [7] concerns Mus musculus. Nature of the series: Hepatoprotective activity in BALB/c mouse assessed as reduction of plasma alanine amino transferase levels at 15 mg/kg, ip administered twice weekly for 3 weeks measured after 72 hrs post last dose. More on the design: dose 15 mg/kg. It is filed as functional, organism-based. The essentials: as §2
Series [8] concerns Mus musculus. Nature of the series: Toxicity in BALB/c mouse assessed as increase in spleen weight at 1.5 mg/kg, ip administered twice weekly for 3 weeks measured after 72 hrs post last dose. More on the design: dose 1.5 mg/kg, route intraperitoneal. It is filed as organism-based. The settings on record: in vivo. Summed up:
as §2

Series [9] relates to Mus musculus. Nature of the series: Toxicity in BALB/c mouse assessed as increase in spleen weight at 4.5 mg/kg, ip administered twice weekly for 3 weeks measured after 72 hrs post last dose. The series is classed as organism-based. More on the design: dose 4.5 mg/kg, route intraperitoneal. The settings on record: in vivo. The essentials:
as §2

In series [10] the test system is Mus musculus. Nature of the series: Reduction in PTEN mRNA expression in BALB/c mouse liver at 12 mg/kg, ip administered as single dose measured 72 hrs post dose. The series is classed as functional. The essentials:
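Single ip injection at 12 or 60 mg/kg of phosphorothioate gapmer (14-base deoxy gap, two modified nucleotides per wing) against PTEN in Balb-c mice, n = 4/group. After sacrifice, liver PTEN mRNA reported as % down-regulation versus saline controls, and plasma ALT (IU/L) measured as the liver toxicity read-out.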

Activity calls are given as the source filed them. No cut-off for these calls is given here.

We go through five compounds from ChEMBL document CHEMBL1629539, “Configuration of the 5'-methyl group modulates the biophysical and biological properties of locked nucleic acid (LNA) oligonucleotides” (J Med Chem, 2010).

In general, half-life refers to the time in which the quantity being followed falls by half. Turning to `Cc1cn([C@H]2C[C@H](OP(=O)(O)OC[C@H]3O[C@@H](n4cc(C)c(=O)[nH]c4=O)C[C@@H]3OP(=O)(O)OC[C@H]3O[C@@H](n4cc(C)c(=O)[nH]c4=O)C[C@@H]3OP(=O)(O)OC[C@H]3O[C@@H](n4cc(C)c(=O)[nH]c4=O)C[C@@H]3OP(=O)(O)OC[C@H]3O[C@@H](n4cc(C)c(=O)[nH]c4=O)C[C@@H]3OP(=O)(O)OC[C@H]3O[C@@H](n4cc(C)c(=O)[nH]c4=O)C[C@@H]3OP(=O)(O)OC[C@H]3O[C@@H](n4cc(C)c(=O)[nH]c4=O)C[C@@H]3OP(=O)(O)OC[C@H]3O[C@@H](n4cc(C)c(=O)[nH]c4=O)C[C@@H]3OP(=O)(O)OC[C@H]3O[C@@H](n4cc(C)c(=O)[nH]c4=O)C[C@@H]3OP(=O)(O)OC[C@H]3O[C@@H](n4cc(C)c(=O)[nH]c4=O)C[C@@H]3OP(=O)(O)OC[C@@]34CO[C@@H]([C@H](n5ccc(=O)[nH]c5=O)O3)[C@@H]4OP(=O)(O)O[C@H](C)[C@@]34CO[C@@H]([C@H](n5ccc(=O)[nH]c5=O)O3)[C@@H]4O)[C@@H](CO)O2)c(=O)[nH]c1=O`, the half-life in series [1] is 3.5 h.

The term ED50 denotes the dose at which the effect has come halfway, by size or by number of responders. A lower ED50 goes with an effect at a small dose. As for `Cc1cn([C@@H]2O[C@@]3(COP(O)(=S)O[C@H]4[C@H]5OC[C@]4(COP(O)(=S)O[C@H]4[C@H]6OC[C@]4(COP(O)(=S)O[C@H]4[C@H]7OC[C@]4(COP(O)(=S)O[C@H]4[C@H]8OC[C@]4(COP(O)(=S)O[C@H]4[C@H]9OC[C@]4(COP(O)(=S)O[C@H]4[C@H]%10OC[C@]4(COP(O)(=S)O[C@H]4[C@H]%11OC[C@]4([C@H](C)O)O[C@H]%11n4ccc(=O)[nH]c4=O)O[C@H]%10n4ccc(N)nc4=O)O[C@H]9n4cnc9c(N)ncnc94)O[C@H]8n4cc(C)c(=O)[nH]c4=O)O[C@H]7n4cnc7nc(N)[nH]c(=O)c74)O[C@H]6n4cnc6nc(N)[nH]c(=O)c64)O[C@H]5N4CCC(N)=NC4=O)CO[C@@H]2[C@@H]3OP(O)(=S)OC[C@@]23CO[C@@H]([C@H](n4cnc5nc(N)[nH]c(=O)c54)O2)[C@@H]3OP(O)(=S)OC[C@@]23CO[C@@H]([C@H](n4ccc(N)nc4=O)O2)[C@@H]3OP(O)(=S)OC[C@@]23CO[C@@H]([C@H](n4cnc5c(N)ncnc54)O2)[C@@H]3OP(O)(=S)OC[C@@]23CO[C@@H]([C@H](n4cnc5nc(N)[nH]c(=O)c54)O2)[C@@H]3OP(O)(=S)OC[C@@]23CO[C@@H]([C@H](n4ccc(N)nc4=O)O2)[C@@H]3OP(O)(=S)OC[C@@]23CO[C@@H]([C@H](n4ccc(=O)[nH]c4=O)O2)[C@@H]3O)c(=O)[nH]c1=O` (stereo partly drawn), the result in series [2], in series [3] and in series [7] was Active. The inhibition entry in [4] is “Active”. Besides, the inhibition result in series [5] is “inactive”. For the same compound, in series [6], the 50% effective dose (ED50) came out at 6 mg/kg. Besides, in series [6], the inhibition entry is “Dose-dependent effect”. For the same compound, the Activity entry in [8] and in series [9] was “Non-toxic” throughout.

Regarding `Cc1cn([C@H]2CC(OP(=O)(O)OC[C@H]3O[C@@H](n4cc(C)c(=O)[nH]c4=O)C[C@@H]3OP(=O)(O)OC[C@H]3O[C@@H](n4cc(C)c(=O)[nH]c4=O)C[C@@H]3OP(=O)(O)OC[C@H]3O[C@@H](n4cc(C)c(=O)[nH]c4=O)C[C@@H]3OP(=O)(O)OC[C@H]3O[C@@H](n4cc(C)c(=O)[nH]c4=O)C[C@@H]3OP(=O)(O)OC[C@H]3O[C@@H](n4cc(C)c(=O)[nH]c4=O)C[C@@H]3OP(=O)(O)OC[C@H]3O[C@@H](n4cc(C)c(=O)[nH]c4=O)C[C@@H]3OP(=O)(O)OC[C@H]3O[C@@H](n4cc(C)c(=O)[nH]c4=O)C[C@@H]3OP(=O)(O)OC[C@H]3O[C@@H](n4cc(C)c(=O)[nH]c4=O)C[C@@H]3OP(=O)(O)OC[C@H]3O[C@@H](n4cc(C)c(=O)[nH]c4=O)C[C@@H]3OP(=O)(O)OC[C@@]34CO[C@@H]([C@H](n5ccc(=O)[nH]c5=O)O3)[C@@H]4OP(=O)(O)OC[C@@]34CO[C@@H]([C@H](n5ccc(=O)[nH]c5=O)O3)[C@@H]4O)[C@@H](CO)O2)c(=O)[nH]c1=O` (stereo partly drawn), in [1], the half-life turned out to be 0.0433 h.

In the case of `Cc1cn([C@H]2C[C@H](OP(=O)(O)OC[C@H]3O[C@@H](n4cc(C)c(=O)[nH]c4=O)C[C@@H]3OP(=O)(O)OC[C@H]3O[C@@H](n4cc(C)c(=O)[nH]c4=O)C[C@@H]3OP(=O)(O)OC[C@H]3O[C@@H](n4cc(C)c(=O)[nH]c4=O)C[C@@H]3OP(=O)(O)OC[C@H]3O[C@@H](n4cc(C)c(=O)[nH]c4=O)C[C@@H]3OP(=O)(O)OC[C@H]3O[C@@H](n4cc(C)c(=O)[nH]c4=O)C[C@@H]3OP(=O)(O)OC[C@H]3O[C@@H](n4cc(C)c(=O)[nH]c4=O)C[C@@H]3OP(=O)(O)OC[C@H]3O[C@@H](n4cc(C)c(=O)[nH]c4=O)C[C@@H]3OP(=O)(O)OC[C@H]3O[C@@H](n4cc(C)c(=O)[nH]c4=O)C[C@@H]3OP(=O)(O)OC[C@H]3O[C@@H](n4cc(C)c(=O)[nH]c4=O)C[C@@H]3OP(=O)(O)OC[C@@]34CO[C@@H]([C@H](n5ccc(=O)[nH]c5=O)O3)[C@@H]4OP(=O)(O)O[C@@H](C)[C@@]34CO[C@@H]([C@H](n5ccc(=O)[nH]c5=O)O3)[C@@H]4O)[C@@H](CO)O2)c(=O)[nH]c1=O`, the half-life in [1] was 8.1 h.

As to `Cc1cn([C@@H]2O[C@@]3(COP(O)(=S)O[C@H]4[C@H]5OC[C@]4(COP(O)(=S)O[C@H]4[C@H]6OC[C@]4(COP(O)(=S)O[C@H]4[C@H]7OC[C@]4(COP(O)(=S)O[C@H]4[C@H]8OC[C@]4(COP(O)(=S)O[C@H]4[C@H]9OC[C@]4(COP(O)(=S)O[C@H]4[C@H]%10OC[C@]4(COP(O)(=S)O[C@H]4[C@H]%11OC[C@]4(COP(O)(=S)O[C@H]4[C@H]%12OC[C@]4(COP(O)(=S)O[C@H]4[C@H]%13OC[C@]4([C@H](C)O)O[C@H]%13n4ccc(N)nc4=O)O[C@H]%12n4ccc(=O)[nH]c4=O)O[C@H]%11n4cnc%11c(=O)[nH]c(N)nc%114)O[C@H]%10n4ccc(N)nc4=O)O[C@H]9n4cc(C)c(=O)[nH]c4=O)O[C@H]8n4cnc8ncnc(N)c84)O[C@H]7[n+]4c[nH]c7nc(N)[nH]c(=O)c74)O[C@H]6n4ccc(N)nc4=O)O[C@H]5n4ccc(N)nc4=O)CO[C@@H]2[C@@H]3OP(O)(=S)OC[C@@]23CO[C@@H]([C@H](n4ccc(N)nc4=O)O2)[C@@H]3OP(O)(=S)OC[C@@]23CO[C@@H]([C@H](n4cc(C)c(=O)[nH]c4=O)O2)[C@@H]3OP(O)(=S)OC[C@@]23CO[C@@H]([C@H]([n+]4c[nH]c5nc(N)[nH]c(=O)c54)O2)[C@@H]3OP(O)(=S)OC[C@@]23CO[C@@H]([C@H]([n+]4c[nH]c5nc(N)[nH]c(=O)c54)O2)[C@@H]3OP(O)(=S)OC[C@@]23CO[C@@H]([C@H](n4cnc5ncnc(N)c54)O2)[C@@H]3OP(O)(=S)OC[C@@]23CO[C@@H]([C@H](n4cc(C)c(=O)[nH]c4=O)O2)[C@@H]3OP(O)(=S)OC[C@@]23CO[C@@H]([C@H](n4ccc(=O)[nH]c4=O)O2)[C@@H]3OP(O)(=S)OC[C@@]23CO[C@@H]([C@H](n4ccc(=O)[nH]c4=O)O2)[C@@H]3O)c(=O)[nH]c1=O` (stereo partly drawn), the inhibition entry in series [10] was “Active”.
